# FGF22 binding – FGF22 (human) thermal shift binding | AID 651658 | 1.5% of 340,000 active | recombinant FGF22 thermal shift, SYPRO orange fluorescence; percent of sucrose octasulfate shift, DMSO zero | activity (Tm shift, normalised), % at 9.99 µM;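 active = mean Tm shift, scaled 0 neutral to 100 positive control, at about 1.3% or above, every replicate too, limit read from the data; inconclusive = no clear call, values can overlap the other calls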
# PGC1a acetyl inh – modulators of PGC1a acetylation. U2OS PGC1a acetylation, AlphaScreen anti-acetyl-lysine; with virally co-expressed GCN5 acetyltransferase. inhibition, % at 15.6 µM. AID 651687. 0.17% of 350,000 active;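 active = every replicate shows inhibition of at least 40%; inconclusive = mean inhibition at least 40% but some replicate below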;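 note: 0% = neutral control wells and 100% = positive control wells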
# Env fusion inh – inhibitors of HIV Env-mediated cell fusion; HeLa-JRFL Env/CEM21 cell fusion, luciferase; inhibition, % at 12.3 µM; 1.1% of 360,000 active; AID 651610;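 active = mean replicate inhibition score of at least 50 and every replicate individually at or above 50; inconclusive = only one of the two criteria met; inactive = mean below 50 and not all replicates reaching 50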;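 note: 0% = plate neutral controls and 100% = maraviroc near 300 nM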
# ERAP1 inh – blocks human ERAP1 aminopeptidase activity; recombinant ERAP1, Leu-AMC fluorescence, 60 min; AID 652197; inhibition, % at 10.7 µM; 0.15% of 340,000 active;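 active = mean replicate inhibition of at least 30%, or all replicates individually reaching that 30% level; inactive = mean below 30% and not every replicate reaching it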;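 note: 0% = neutral control wells and 100% = L-leucinethiol positive control wells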
# Target sequence (Q9NZ08 whole entry, looked up): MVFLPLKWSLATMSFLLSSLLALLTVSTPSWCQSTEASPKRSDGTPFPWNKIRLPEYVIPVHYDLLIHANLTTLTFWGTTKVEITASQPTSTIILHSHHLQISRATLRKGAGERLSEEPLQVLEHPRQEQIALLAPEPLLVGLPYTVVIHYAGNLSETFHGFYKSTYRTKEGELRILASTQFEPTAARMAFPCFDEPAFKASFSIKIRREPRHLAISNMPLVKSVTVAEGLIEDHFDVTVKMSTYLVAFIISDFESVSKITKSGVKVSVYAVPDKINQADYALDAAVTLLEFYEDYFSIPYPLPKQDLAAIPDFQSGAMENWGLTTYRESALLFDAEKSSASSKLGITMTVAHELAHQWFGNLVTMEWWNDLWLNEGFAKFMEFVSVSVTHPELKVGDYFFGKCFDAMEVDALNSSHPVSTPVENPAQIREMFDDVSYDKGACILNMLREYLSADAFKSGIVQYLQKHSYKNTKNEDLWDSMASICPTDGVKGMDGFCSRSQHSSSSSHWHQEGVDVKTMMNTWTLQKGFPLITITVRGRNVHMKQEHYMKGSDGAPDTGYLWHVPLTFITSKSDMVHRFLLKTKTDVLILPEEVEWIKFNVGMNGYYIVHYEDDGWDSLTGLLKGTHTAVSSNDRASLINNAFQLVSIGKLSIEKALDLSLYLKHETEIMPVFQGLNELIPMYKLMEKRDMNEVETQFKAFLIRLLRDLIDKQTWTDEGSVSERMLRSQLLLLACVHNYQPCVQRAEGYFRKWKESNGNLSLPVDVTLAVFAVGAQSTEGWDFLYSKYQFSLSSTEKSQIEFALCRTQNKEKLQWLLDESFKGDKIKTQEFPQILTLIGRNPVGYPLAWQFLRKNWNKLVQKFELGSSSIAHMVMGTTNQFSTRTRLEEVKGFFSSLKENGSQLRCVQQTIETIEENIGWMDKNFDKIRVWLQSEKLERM
# Cneo AK release – Cryptococcus neoformans lysis via adenylate kinase release | C. neoformans lysis, adenylate kinase release luminescence, 4 h; normalised: neutral wells 0, clomiphene wells 100 | lysis activity, % at 15 µM | 0.2% of 360,000 active | AID 651654;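 active = mean lysis activity across replicates of at least 80%, whatever share of replicates individually reach that level; inactive = mean lysis activity below 80%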
#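 Material – Cryptococcus neoformans yeast cells · Quantity – 5 × 10^6 yeast cells/mL · Buffer or medium – YPD medium · Compound – single dose · Timing – 4 h static compound exposure, 37 °C, read 1 h post-reagent · Signal – adenylate kinase release luminescence · Read-out basis – lysis from increased AK signal · Benchmarks – Clomiphene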
# rRNA inh HTS – inhibitors of bacterial rRNA selective over humanized ribosomes; E. coli WT GFP vs humanized-ribosome RFP mutants, fluorescence, 24 h; active compounds read low; DMSO median 0, no signal -100; AID 720706; 1.6% of 350,000 active; GFP signal change (wild-type ribosome), % (test concentration not listed);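 active = significant combined selectivity score with lowered wild-type GFP, culture density cut under 30%, mutant RFP and density less affected; inactive = any of these conditions unmet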
# The depositor's hits bear a star; ? = inconclusive; · = no result shown; [ ] = dose if it differs, or a comment. Only some compounds are listed: those with a hit (about 3.5% of all), similar ones and a draw of the others.
SMILES,FGF22 binding,PGC1a acetyl inh,Env fusion inh,ERAP1 inh,Cneo AK release,rRNA inh HTS
Cc1cc(NC(=O)Cn2ccsc2=N)c([N+](=O)[O-])cc1C,43.1*,·,1.0,7.4,·,2.0
Cc1cc(C(=O)NC2CCC(C)CC2)c(C)o1 (stereo unspecified),0.1,2.5,-66.0,-1.2,-2.2,2.9
COCC#Cc1ccc2c(c1)O[C@@H](CN(C)C(=O)CC1CC1)[C@H](C)CN([C@@H](C)CO)S2(=O)=O,-0.7,-3.9,-20.1[16.7 µM],-0.8,-3.3,-0.6
Cn1nc(-c2ccccc2)cc1NC(=O)Nc1ccc(C(C)(C)C)cc1,-0.2,·,0.0,·,·,-33.2
COc1ccc(-n2c(SCC(=O)N3CCCCC3C)nnc2-c2cccnc2)cc1 (stereo unspecified),·,2.8,-92.1,·,1.0,·
NS(=O)(=O)c1ccc(NC(=O)COC(=O)C2CCCCC2)cc1,43.5*,·,-40.4,-3.7,·,·
COc1ccc(/C=C/C(=O)O)cc1S(=O)(=O)N1CCc2ccccc2C1,0.6,8.5,-4.2,0.5,·,-7.5
O=[N+]([O-])c1ccc(N=Nc2ccc(O)cc2O)cc1,·,10.0,7.0,·,-3.0,·
C[C@@H]1CN([C@H](C)CO)C(=O)c2ccccc2-c2ccccc2CO[C@@H]1CN(C)C(=O)[C@@H]1CCCN1C,0.1,-1.3,18.7[16.7 µM],0.0,0.5,-1.3
O=C(C[C@@H]1C[C@@H]2c3cc(NC(=O)Nc4ccc(F)cc4)ccc3O[C@@H]2[C@@H](CO)O1)NCC1CC1,0.0,0.3,·,·,86.5*,4.2
O=c1c2c(nc3c(-c4ccc(Cl)cc4)c[nH]n13)CCCC2,·,?,62.3*,·,-1.5,·
Fc1cccc(CSc2ccc3nnc(-c4ccccn4)n3n2)c1,0.1,5.2,12.7,11.7,6.4,-7.3
C[C@@H]1CCCCO[C@H](CN(C)S(=O)(=O)c2ccc(Cl)cc2)[C@H](C)CN([C@H](C)CO)C(=O)c2cc(NS(=O)(=O)c3cccs3)ccc2O1,-0.5,-6.7,46.9[16.7 µM],-1.4,74.8,1.0
O=[N+]([O-])c1ccc(Cl)c2c1C1C=CCC1C(c1ccccn1)N2 (stereo unspecified),-0.2,·,10.9,0.1,·,1.9
Cc1ccccc1CN1C[C@@H]2C[C@@H](c3cn[nH]c3-c3ccc(F)cc3)N3CCC[C@@]23C1=O,0.3,15.0,13.8,2.0,·,-47.7
CN(C)c1ccc(CNc2nc(-c3ccccc3)nn2S(C)(=O)=O)cc1,-0.3,-4.4,9.8,0.4,0.9,-23.5*
CCC(c1ccccc1)C(CC)c1cc(O)c(O)c(O)c1 (stereo unspecified),43.0*,-14.4,21.0,-5.2,-0.3,-26.1*
O=C(CSc1nc2ccccc2c(=O)n1-c1ccccc1)NCC1CCCO1 (stereo unspecified),-0.3,15.1,4.2,82.0*,4.1,2.7
O=C(Nc1cccc(Cl)c1)N1C[C@H]2[C@@H](c3ccccc31)[C@H](CO)N2Cc1ccccc1Cl,84.2*,-18.9,·,0.0,-13.4,-15.1
CCCCN1CC(COCc2ccccc2)Oc2cccc(Oc3ccc(OC)cc3)c2S1(=O)=O (stereo unspecified),0.2,-19.7,10.9,-3.0,-2.2,7.9
Cc1cccc(COCC(Cc2ccccc2)N2CCN(C(=O)c3cccc(C)c3)CCC2=O)c1 (stereo unspecified),-0.1,·,50.9,-2.6,2.1,-24.9
CN(C)S(=O)(=O)c1ccc(N=Cc2c(C(F)(F)F)[nH]n(C)c2=O)cc1,43.6*,·,1.0,1.8,-0.7,-7.7
C/C(N)=C(/C#N)C(=O)COC(=O)c1cc2c(s1)CCC(C)C2 (stereo unspecified),0.5,·,-3.8,6.8,·,-28.5*
COc1ccc(-c2nc(N)ncc2-c2csc(C)n2)c(O)c1OC,43.9*,13.8,-3.0,-6.9,4.8,8.1
CCOC(=O)C1=C(CS(=O)(=O)c2ccccc2)NC(=O)NC1c1ccc(O)c(OC)c1 (stereo unspecified),-0.5,?,-32.8,·,0.7,4.4
SMILES,FGF22 binding,PGC1a acetyl inh,Env fusion inh,ERAP1 inh,Cneo AK release,rRNA inh HTS
CCn1c(=N)n(CC(=O)C(C)(C)C)c2ccccc21,0.0,-5.8,·,-3.3,-0.5,-22.6*
Cc1[nH]n(-c2ccccc2)c(=O)c1N=Nc1ccc(C(=O)O)cc1,0.0,25.3,14.3,2.7,4.4,3.1
O=S(=O)(NCCSc1ccc(Cl)cc1)c1ccc2c(c1)OCCO2,·,-4.7,-14.3,·,-0.7,·
C[C@H](CO)N1C[C@H](C)[C@@H](CN(C)C)OCc2cnnn2CCCC1=O,0.0,8.0,-9.0,3.8,-0.4,9.1
O=c1cc(CN2CCCCC2)c2c(ccc3ccccc32)o1,0.0,8.5,11.4,15.1,-1.4,-4.1
CC1=[N+](C)N(c2ccccc2)C(=O)C1N=Cc1c(Cl)cccc1Cl (stereo unspecified),43.2*,·,-5.4,-2.3,-1.3,·
CCN(CC)S(=O)(=O)c1ccc(N2CCCC2)c(NC(=O)c2ccncc2)c1,0.1,1.5,-35.3,0.1,1.8,7.5
O=C(CCC(=O)Nc1ccc(Br)cc1)N/N=C/c1ccccc1O,0.0,4.3,-5.3,-3.5,0.4,-15.3*
C[C@@H]1CN([C@@H](C)CO)C(=O)c2cc(NC(=O)Nc3ccc(C(F)(F)F)cc3)ccc2O[C@@H](C)CCCCO[C@@H]1CN(C)C,-2.1,-2.9,-21.9[16.7 µM],-3.6,51.6,-12.5
O=C(/C=C/c1ccc(F)cc1)N1CCc2ccccc2C1,0.3,21.6,-64.6,1.6,-2.5,-8.6
O=C(Cc1ccc(Cl)cc1)NCCc1ccc(F)cc1,0.1,0.0,20.6,·,1.6,-24.4*
O=C(O)C1C2CC3OC(=O)C1C3C2 (stereo unspecified),0.0,61.8*,16.8,0.0,-2.2,20.9
CCC12CN(S(=O)(=O)c3ccc(C)cc3)CC(CC)(CN(S(=O)(=O)c3ccc(C)cc3)C1)C2=O,·,-16.5,108.5*,·,-1.3,·
O=C(CCl)N=c1sccn1Cc1ccccc1Cl,0.0,52.3*,133.7*,0.3,0.0,-4.2
COc1ccccc1CNC(=O)C[C@@H]1C[C@@H]2c3cc(NC(=O)Cc4ccncc4)ccc3O[C@@H]2[C@@H](CO)O1,-0.2,6.1,-6.2[16.7 µM],1.8,19.4,-3.6
COc1ccc(CSC2=C(C#N)C(=O)NC3(CCCCC3)S2)cc1,·,6.6,11.2,-1.7,-3.3,-28.1*
COc1ccc(CN(C)C(=O)COC(=O)c2c(-c3ccccc3Cl)noc2C)cc1,0.2,·,-1.5,-0.9,0.4,-27.4*
CN(c1ccc(-c2csc(NC(=O)CCCc3nc4ccccc4c(=O)[nH]3)n2)cc1)S(C)(=O)=O,44.0*,-25.6,5.5,2.3,-2.3,-6.2
Cc1ccc(S(=O)(=O)N(C)C[C@@H]2Oc3ncc(Br)cc3C(=O)N([C@@H](C)CO)C[C@H]2C)cc1,0.3,-11.9,12.2[16.7 µM],-5.2,90.6*,-2.9
C[C@@H]1CN([C@H](C)CO)C(=O)c2cccc(NC(=O)c3ccc(-c4nccs4)cc3)c2O[C@@H]1CN(C)C(=O)NC1CCCCC1,-0.2,-0.8,·,0.8,0.2,-5.4
O=C(c1ccc2c(c1)OCO2)N(Cc1ccco1)C1(C(=O)NC2CCCCC2)CCCCC1,·,4.9,88.5*,·,-5.1,·
